{"source": "ChEMBL document CHEMBL4342410", "about": "“Design and Discovery of N-(3-(2-(2-Hydroxyethoxy)-6-morpholinopyridin-4-yl)-4-methylphenyl)-2-(trifluoromethyl)isonicotinamide, a Selective, Efficacious, and Well-Tolerated RAF Inhibitor Targeting RAS Mutant Cancers: The Path to the Clinic” (J Med Chem, 2020)", "key": {"[1]": {"assay": "Cmax in mouse at 4 mg/kg, po", "assay_type": "ADME, organism-based", "design": "dose 4 mg/kg, route oral", "conditions": "in vivo"}, "[2]": {"assay": "Dissociation constant, pKa of the compound", "assay_type": "physicochemical"}, "[3]": {"assay": "Distribution coefficient, log D of compound at pH 6.5", "assay_type": "physicochemical", "conditions": "octanol/water"}, "[4]": {"target": "Voltage-gated inwardly rectifying potassium channel KCNH2 (Homo sapiens, UniProt Q12809)", "sequence (Q12809 whole entry)": "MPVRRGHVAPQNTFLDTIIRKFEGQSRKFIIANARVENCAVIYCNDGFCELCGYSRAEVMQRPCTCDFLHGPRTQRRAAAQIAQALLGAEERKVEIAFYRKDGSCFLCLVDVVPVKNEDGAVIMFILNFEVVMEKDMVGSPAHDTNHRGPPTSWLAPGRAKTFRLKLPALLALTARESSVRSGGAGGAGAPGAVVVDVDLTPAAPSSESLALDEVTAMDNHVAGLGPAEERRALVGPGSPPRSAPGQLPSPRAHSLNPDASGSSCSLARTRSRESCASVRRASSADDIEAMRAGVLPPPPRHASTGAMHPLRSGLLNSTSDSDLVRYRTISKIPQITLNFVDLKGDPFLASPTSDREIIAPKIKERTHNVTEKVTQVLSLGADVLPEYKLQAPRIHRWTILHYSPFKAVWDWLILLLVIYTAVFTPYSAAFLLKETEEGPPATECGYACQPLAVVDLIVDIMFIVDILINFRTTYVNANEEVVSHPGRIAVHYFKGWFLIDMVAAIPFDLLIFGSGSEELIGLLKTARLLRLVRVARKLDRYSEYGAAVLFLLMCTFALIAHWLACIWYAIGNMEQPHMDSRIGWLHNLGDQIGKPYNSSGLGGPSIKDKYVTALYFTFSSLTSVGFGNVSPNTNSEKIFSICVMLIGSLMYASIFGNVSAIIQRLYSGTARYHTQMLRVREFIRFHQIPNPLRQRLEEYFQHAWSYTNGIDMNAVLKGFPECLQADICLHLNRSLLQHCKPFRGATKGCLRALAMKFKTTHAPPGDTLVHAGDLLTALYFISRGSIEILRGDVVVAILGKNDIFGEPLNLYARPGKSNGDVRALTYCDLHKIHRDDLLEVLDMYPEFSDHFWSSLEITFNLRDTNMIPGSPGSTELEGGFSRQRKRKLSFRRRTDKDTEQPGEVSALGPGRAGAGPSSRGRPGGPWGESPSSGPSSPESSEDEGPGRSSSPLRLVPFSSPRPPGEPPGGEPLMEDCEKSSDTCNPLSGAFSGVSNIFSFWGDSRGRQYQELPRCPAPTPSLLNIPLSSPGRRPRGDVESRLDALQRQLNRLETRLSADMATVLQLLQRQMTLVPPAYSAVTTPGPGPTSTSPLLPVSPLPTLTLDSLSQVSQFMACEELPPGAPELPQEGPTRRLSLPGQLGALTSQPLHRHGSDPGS", "assay": "Inhibition of human ERG by patch clamp method", "procedure,_shortened": "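hERG inhibition measured by manual patch clamp.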"}, "[5]": {"assay": "Apparent permeability across basolateral to apical side in human Caco2 cells at pH 7.4 by LC/MS/MS analysis", "assay_type": "ADME, cell-based", "conditions": "Caco-2, pH 7.4"}, "[6]": {"assay": "Cmax in nude rat xenografted with human Calu6 cells harboring KRAS Q61K mutant at 15 mg/kg, po administered daily for 18 days starting from day 13 post tumor implantation and measured on day 31", "assay_type": "ADME, organism-based", "design": "dose 15 mg/kg, route oral", "conditions": "in vivo", "procedure,_shortened": "(§1)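 Nude rats carrying Calu-6 (KRAS Q61K) NSCLC xenografts were dosed p.o. once daily at 15, 35, 75 or 150 mg/kg from day 13 to day 31 after implant. Plasma was collected after the last dose and drug concentration was measured. AUC and Cmax were calculated per dose on day 31.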"}, "[7]": {"assay": "Apparent permeability across apical to basolateral side in human Caco2 cells at pH 7.4 by LC/MS/MS analysis", "assay_type": "ADME, cell-based", "conditions": "Caco-2, pH 7.4"}, "[8]": {"assay": "Cmax in nude rat xenografted with human Calu6 cells harboring KRAS Q61K mutant at 35 mg/kg, po administered daily for 18 days starting from day 13 post tumor implantation and measured on day 31", "assay_type": "ADME, organism-based", "design": "dose 35 mg/kg, route oral", "conditions": "in vivo", "procedure,_shortened": "as §1"}, "[9]": {"assay": "AUC (infinity) in rat at 4 mg/kg, po", "assay_type": "ADME, organism-based", "design": "dose 4 mg/kg, route oral, time infinity", "conditions": "in vivo"}, "[10]": {"assay": "Tmax in nude rat xenografted with human Calu6 cells harboring KRAS Q61K mutant at 15 mg/kg, po administered daily for 18 days starting from day 13 post tumor implantation and measured on day 31", "assay_type": "ADME, organism-based", "conditions": "in vivo", "procedure,_shortened": "(§2)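 Calu-6 xenograft nude rats were dosed orally once daily at 15, 35, 75 or 150 mg/kg from day 13 after implantation to day 31. Plasma was collected after the last dose on day 31, drug concentrations were measured, and PK parameters including AUC were calculated for each dose.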"}, "[11]": {"assay": "Intrinsic clearance in human liver microsomes", "assay_type": "ADME, Microsome", "conditions": "read-out: CLH"}, "Calu-6 [12]": {"system": "Calu-6", "assay": "Antiproliferative activity against human Calu6 cells harboring KRAS Q61K mutant assessed as reduction in cell viability after 72 hrs by CellTiter-Glo assay", "assay_type": "functional, cell-based", "conditions": "Calu-6, 72 h"}, "[13]": {"assay": "Oral bioavailability in mouse at 4 mg/kg", "assay_type": "ADME, organism-based", "conditions": "in vivo"}, "[14]": {"assay": "Toxicity in human Calu6 cells harboring KRAS Q61K mutant xenografted nude rat assessed as mortality at 15 to 150 mg/kg, po administered daily for 18 days starting from day 13 post tumor implantation and measured during compound dosing", "assay_type": "organism-based", "conditions": "in vivo, 432 h", "procedure,_shortened": "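Nude rats bearing Calu-6 (KRAS Q61K) NSCLC xenografts were dosed orally once daily with vehicle or 15, 35, 75 or 150 mg/kg. Dosing ran from day 13 post-implant to day 31. Rats were monitored for mortality and signs of toxicity over the treatment period, alongside body weight.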"}, "Rattus norvegicus": {"system": "Rattus norvegicus", "assay": "In vivo inhibition of CRAF in po dosed nude rat xenografted with human Calu6 cells harboring KRAS Q61K mutant assessed as reduction in tumor MEK phosphorylation administered as single dose measured after 1 to 48 hrs by sandwich ELISA", "assay_type": "functional, organism-based", "procedure,_shortened": "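Calu-6 (KRAS Q61K) xenograft-bearing nude rats were given a single oral dose of 15, 35, 75 or 150 mg/kg. Tumor and blood were sampled at 1, 4, 7, 24 and 48 h post-dose. Tumor pMEK was quantified by MSD immunoassay and expressed as percent pMEK. Free plasma exposure was determined in parallel.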"}, "[15]": {"assay": "Time of last measurable concentration in nude rat xenografted with human Calu6 cells harboring KRAS Q61K mutant at 35 mg/kg, po administered daily for 18 days starting from day 13 post tumor implantation and measured on day 31", "assay_type": "ADME, organism-based", "conditions": "in vivo, 432 h", "procedure,_shortened": "as §2"}, "[16]": {"assay": "Time of last measurable concentration in nude rat xenografted with human Calu6 cells harboring KRAS Q61K mutant at 15 mg/kg, po administered daily for 18 days starting from day 13 post tumor implantation and measured on day 31", "assay_type": "ADME, organism-based", "conditions": "in vivo, 432 h", "procedure,_shortened": "as §2"}, "Calu-6 [17]": {"system": "Calu-6", "assay": "Antitumor activity against human Calu6 cells harboring KRAS Q61K mutant xenografted in nude rat assessed as tumor regression at 75 mg/kg, po administered daily for 18 days starting from day 13 post tumor implantation and measured on day 31 relative to control", "assay_type": "functional", "procedure,_shortened": "(§3)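 Nude rats bearing Calu-6 (KRAS Q61K) human NSCLC xenografts received vehicle or drug p.o. daily at 15, 35, 75 or 150 mg/kg. Dosing began 13 days after tumor implantation and ran to day 31, i.e. 18 days of treatment. Tumor volumes were read out as %T/C or % regression versus vehicle on day 31. Body weight was also tracked.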"}, "[18]": {"target": "RAF proto-oncogene serine/threonine-protein kinase (Homo sapiens, UniProt P04049)", "sequence (P04049 whole entry)": "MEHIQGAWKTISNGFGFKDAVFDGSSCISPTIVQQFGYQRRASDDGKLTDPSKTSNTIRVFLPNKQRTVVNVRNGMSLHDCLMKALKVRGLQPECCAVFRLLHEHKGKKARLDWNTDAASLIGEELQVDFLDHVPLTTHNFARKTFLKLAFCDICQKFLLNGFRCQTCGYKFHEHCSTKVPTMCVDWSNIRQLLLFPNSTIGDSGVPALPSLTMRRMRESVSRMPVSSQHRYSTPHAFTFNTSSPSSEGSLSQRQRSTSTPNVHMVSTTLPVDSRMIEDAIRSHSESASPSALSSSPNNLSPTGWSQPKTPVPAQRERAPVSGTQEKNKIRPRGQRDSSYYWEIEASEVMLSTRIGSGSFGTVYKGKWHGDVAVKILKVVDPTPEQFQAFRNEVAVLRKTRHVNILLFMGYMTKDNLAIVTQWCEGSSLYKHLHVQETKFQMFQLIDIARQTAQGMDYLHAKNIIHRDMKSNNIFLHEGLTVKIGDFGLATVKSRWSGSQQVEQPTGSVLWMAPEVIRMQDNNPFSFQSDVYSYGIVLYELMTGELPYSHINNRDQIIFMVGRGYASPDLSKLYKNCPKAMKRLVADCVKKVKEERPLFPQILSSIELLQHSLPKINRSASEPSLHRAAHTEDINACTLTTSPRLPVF", "assay": "Inhibition of CRAF in human Calu6 cells assessed as reduction MEK phosphorylation measured after 1 hr by sandwich ELISA", "assay_type": "cell-based"}, "[19]": {"assay": "Volume of distribution at steady state in mouse at 2 mg/kg, iv or 4 mg/kg, po", "assay_type": "ADME, organism-based", "conditions": "in vivo, read-out: Vdss"}, "[20]": {"assay": "Volume of distribution at steady state in rat at 2 mg/kg, iv or 4 mg/kg, po", "assay_type": "ADME, organism-based", "conditions": "in vivo, read-out: Vdss"}, "[21]": {"target": "T1, Serine/threonine-protein kinase B-raf (Homo sapiens, UniProt P15056)", "T1 sequence (P15056 whole entry, the tested form may be a part)": "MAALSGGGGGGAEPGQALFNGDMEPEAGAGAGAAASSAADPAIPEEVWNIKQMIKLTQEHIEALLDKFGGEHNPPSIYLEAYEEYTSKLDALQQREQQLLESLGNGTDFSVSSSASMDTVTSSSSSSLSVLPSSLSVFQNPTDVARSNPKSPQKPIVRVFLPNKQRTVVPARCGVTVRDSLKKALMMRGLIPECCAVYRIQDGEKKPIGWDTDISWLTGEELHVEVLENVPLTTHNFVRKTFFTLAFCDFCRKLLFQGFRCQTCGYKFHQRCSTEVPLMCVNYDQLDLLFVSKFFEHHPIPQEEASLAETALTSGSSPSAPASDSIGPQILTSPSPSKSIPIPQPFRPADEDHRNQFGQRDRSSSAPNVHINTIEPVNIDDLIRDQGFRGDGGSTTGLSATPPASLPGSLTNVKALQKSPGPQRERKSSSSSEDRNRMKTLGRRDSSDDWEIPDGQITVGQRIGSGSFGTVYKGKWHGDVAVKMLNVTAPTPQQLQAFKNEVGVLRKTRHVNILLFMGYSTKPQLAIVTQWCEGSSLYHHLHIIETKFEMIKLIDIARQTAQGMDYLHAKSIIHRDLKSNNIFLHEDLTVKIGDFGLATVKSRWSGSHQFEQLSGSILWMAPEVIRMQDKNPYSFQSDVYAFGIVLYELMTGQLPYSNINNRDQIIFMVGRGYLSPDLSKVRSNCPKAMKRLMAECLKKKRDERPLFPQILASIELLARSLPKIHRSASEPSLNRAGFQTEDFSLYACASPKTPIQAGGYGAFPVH", "assay": "Binding affinity to wild-type human partial length BRAF (S429 to E741 residues) expressed in mammalian expression system at 1 uM by Kinomescan method relative to control"}, "Calu-6 [22]": {"system": "Calu-6", "assay": "Antitumor activity against human Calu6 cells harboring KRAS Q61K mutant xenografted in nude rat assessed as tumor growth at 35 mg/kg, po administered daily for 18 days starting from day 13 post tumor implantation and measured on day 31 relative to control", "assay_type": "functional", "procedure,_shortened": "as §3"}, "[23]": {"assay": "Cmax in dog at 0.4 mg/kg, po", "assay_type": "ADME, organism-based, Canis lupus familiaris", "design": "dose 0.4 mg/kg, route oral", "conditions": "in vivo"}, "[24]": {"target": "T1, Serine/threonine-protein kinase B-raf", "assay": "Inhibition of full-length BRAF (unknown origin)"}, "[25]": {"assay": "AUC (0 to 24 hrs) in nude rat xenografted with human Calu6 cells harboring KRAS Q61K mutant at 15 mg/kg, po administered daily for 18 days starting from day 13 post tumor implantation and measured on day 31", "assay_type": "ADME, organism-based", "design": "dose 15 mg/kg, time < 24 hr, route oral", "conditions": "in vivo", "procedure,_shortened": "as §1"}, "Calu-6 [26]": {"system": "Calu-6", "assay": "Antitumor activity against human Calu6 cells harboring KRAS Q61K mutant xenografted in nude rat assessed as tumor regression at 150 mg/kg, po administered daily for 18 days starting from day 13 post tumor implantation and measured on day 31 relative to control", "assay_type": "functional", "procedure,_shortened": "as §3"}, "[27]": {"assay": "Time at which free plasma concentration stays above in vitro IC50 for CRAF in human Calu6 cells assessed as reduction MEK phosphorylation in nude rat xenografted with human Calu6 cells harboring KRAS Q61K mutant at 150 mg/kg, po", "assay_type": "ADME, organism-based", "conditions": "in vivo"}, "[28]": {"assay": "Cmax in nude rat xenografted with human Calu6 cells harboring KRAS Q61K mutant at 75 mg/kg, po administered daily for 18 days starting from day 13 post tumor implantation and measured on day 31", "assay_type": "ADME, organism-based", "design": "dose 75 mg/kg, route oral", "conditions": "in vivo", "procedure,_shortened": "as §1"}}, "data": [{"smiles": "Cc1ccc(NC(=O)c2ccnc(C(F)(F)F)c2)cc1-c1cc(OCCO)nc(N2CCOCC2)c1", "note": "[NAPORAFENIB]", "values": [{"measurement": "Cmax", "setting": "[1]", "value": 1600, "unit": "nM"}, {"measurement": "pKa", "setting": "[2]", "value": 3.86}, {"measurement": "logD", "setting": "[3]", "value": "> 4"}, {"measurement": "IC50", "setting": "[4]", "value": "> 10000", "unit": "nM"}, {"measurement": "Papp B→A", "setting": "[5]", "value": 19, "unit": "×10⁻⁶ cm/s"}, {"measurement": "Cmax", "setting": "[6]", "value": 878, "unit": "nM"}, {"measurement": "Papp A→B", "setting": "[7]", "value": 9, "unit": "×10⁻⁶ cm/s"}, {"measurement": "Cmax", "setting": "[8]", "value": 2350, "unit": "nM"}, {"measurement": "AUC(0-inf)", "setting": "[9]", "value": 1.8, "unit": "µM·h"}, {"measurement": "Tmax", "setting": "[10]", "value": 3, "unit": "h"}, {"measurement": "microsomal CLint", "setting": "[11]", "value": 13.5, "unit": "µL/min/mg"}, {"measurement": "EC50", "setting": "Calu-6 [12]", "value": "280 to 470", "unit": "nM"}, {"measurement": "bioavailability", "setting": "[13]", "value": 65, "unit": "%"}, {"measurement": "Activity", "setting": "[14]", "value": "Non-Toxic"}, {"measurement": "inhibition", "setting": "Rattus norvegicus", "value": "Dose-dependent effect"}, {"measurement": "Tlast", "setting": "[15]", "value": 24, "unit": "h"}, {"measurement": "Tlast", "setting": "[16]", "value": 24, "unit": "h"}, {"measurement": "Activity", "setting": "Calu-6 [17]", "value": 21, "unit": "%"}, {"measurement": "EC50", "setting": "[18]", "value": "14 to 50", "unit": "nM"}, {"measurement": "Vd", "setting": "[19]", "value": 2.1, "unit": "L/kg"}, {"measurement": "Vd", "setting": "[20]", "value": 5.4, "unit": "L/kg"}, {"measurement": "Activity", "setting": "[21]", "value": "> 98", "unit": "%"}, {"measurement": "T/C", "setting": "Calu-6 [22]", "value": 9, "unit": "%"}, {"measurement": "Cmax", "setting": "[23]", "value": 400, "unit": "nM"}, {"measurement": "IC50", "setting": "[24]", "value": 0.4, "unit": "nM"}, {"measurement": "AUC at 24 h", "setting": "[25]", "value": 7.91, "unit": "µM·h"}, {"measurement": "Activity", "setting": "Calu-6 [26]", "value": 56, "unit": "%"}, {"measurement": "T>IC50", "setting": "[27]", "value": 24, "unit": "h"}, {"measurement": "Cmax", "setting": "[28]", "value": 8680, "unit": "nM"}]}]}
